Laboratory results as given in ChEMBL document CHEMBL2010799, “Hypoglycemic diterpenoids from Tinospora crispa” (2012).
Blank lines part the entries; values can stand above or below the compound they belong to. Activity calls are given as the source filed them. The rule behind the calls is not given here.

Columns and labels:
[1] = Blockade of ATP-sensitive K+ channels
MIN6 = assay: Induction of insulin secretion in mouse MIN6 cells; type: functional, cell-based
Mus musculus [2] = assay: Antidiabetic activity in normal ICR mouse assessed as reduction in plasma glucose level at 5 mg/kg, ip after 60 mins; type: functional, organism-based; set-up: dose 5 mg/kg
Procedure, shortened: (§1)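 ICR mice (normal, STZ-induced T1DM, or diet-induced T2DM) received a single ip injection in 2% DMSO/normal saline vehicle. Orbital plexus blood was drawn under pentobarbital anesthesia before and 60 min after injection. Plasma glucose was read with a glucose kit and analyzer and expressed as percent decrease, (Gi − Gt)/Gi × 100%. Seven animals per group, mean ± SEM.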

Mus musculus [3] = assay: Antidiabetic activity in STZ-induced ICR mouse T1DM model assessed as reduction in plasma glucose level at 5 mg/kg, ip after 60 mins; type: functional, organism-based; set-up: dose 5 mg/kg; procedure, shortened: as §1
Mus musculus [4] = assay: Antidiabetic activity in normal ICR mouse assessed as reduction in plasma glucose level at 5 mg/kg, ip after 60 mins relative to metformin at 200 mg/kg, ip; type: functional
Mus musculus [5] = assay: Antidiabetic activity in STZ-induced ICR mouse T1DM model assessed as reduction in plasma glucose level at 5 mg/kg, ip after 60 mins relative to metformin at 200 mg/kg, ip; type: functional
Mus musculus [6] = assay: Antidiabetic activity in ip dosed diet-induced ICR mouse T2DM model assessed as reduction in plasma glucose level after 60 mins; type: functional, organism-based; procedure, shortened: as §1
Mus musculus [7] = assay: Antidiabetic activity in ip dosed STZ-induced ICR mouse T1DM model assessed as reduction in plasma glucose level after 60 mins; type: functional, organism-based; procedure, shortened: as §1
Mus musculus [8] = assay: Antidiabetic activity in ip dosed normal ICR mouse assessed as reduction in plasma glucose level after 60 mins; type: functional, organism-based; procedure, shortened: as §1
Mus musculus [9] = assay: Antidiabetic activity in normal ICR mouse assessed as increase in plasma insulin level at 0.1 mg/kg, ip after 60 mins by ELISA (reference value: 54 +/- 3.4 pmol/L); type: functional; conditions: route intraperitoneal
Mus musculus [10] = assay: Antidiabetic activity in normal ICR mouse assessed as increase in plasma insulin level at 0.5 mg/kg, ip after 60 mins by ELISA (reference value: 53.1 +/- 3.3 pmol/L); type: functional; conditions: route intraperitoneal
Mus musculus [11] = assay: Antidiabetic activity in normal ICR mouse assessed as increase in plasma insulin level at 1 mg/kg, ip after 60 mins by ELISA (reference value: 60.3 +/- 3.7 pmol/L); type: functional; conditions: route intraperitoneal
Mus musculus [12] = assay: Antidiabetic activity in normal ICR mouse assessed as increase in plasma insulin level at 3 mg/kg, ip after 60 mins by ELISA (reference value: 52 +/- 3.7 pmol/L); type: functional; conditions: route intraperitoneal
Mus musculus [13] = assay: Antidiabetic activity in normal ICR mouse assessed as increase in plasma insulin level at 5 mg/kg, ip after 60 mins by ELISA (reference value: 57.6 +/- 2.4 pmol/L); type: functional; conditions: route intraperitoneal
Mus musculus [14] = assay: Antidiabetic activity in STZ-induced ICR mouse T1DM model assessed as increase in plasma insulin level at 0.1 mg/kg, ip after 60 mins by ELISA (reference value: 15.2 +/- 0.8 pmol/L); type: functional; conditions: route intraperitoneal
Mus musculus [15] = assay: Antidiabetic activity in STZ-induced ICR mouse T1DM model assessed as increase in plasma insulin level at 0.5 mg/kg, ip after 60 mins by ELISA (reference value: 16.2 +/- 0.7 pmol/L); type: functional; conditions: route intraperitoneal
Mus musculus [16] = assay: Antidiabetic activity in STZ-induced ICR mouse T1DM model assessed as increase in plasma insulin level at 1 mg/kg, ip after 60 mins by ELISA (reference value: 15.7 +/- 1.0 pmol/L); type: functional; conditions: route intraperitoneal
Mus musculus [17] = assay: Antidiabetic activity in STZ-induced ICR mouse T1DM model assessed as increase in plasma insulin level at 3 mg/kg, ip after 60 mins by ELISA (reference value: 13.8 +/- 1.6 pmol/L); type: functional; conditions: route intraperitoneal
Mus musculus [18] = assay: Antidiabetic activity in STZ-induced ICR mouse T1DM model assessed as increase in plasma insulin level at 5 mg/kg, ip after 60 mins by ELISA (reference value: 14.7 +/- 0.4 pmol/L); type: functional; conditions: route intraperitoneal
Mus musculus [19] = assay: Antidiabetic activity in diet-induced ICR mouse T2DM model assessed as increase in plasma insulin level at 0.1 mg/kg, ip after 60 mins by ELISA (reference value: 111.8 +/- 5.2 pmol/L); type: functional; conditions: route intraperitoneal
Mus musculus [20] = assay: Antidiabetic activity in diet-induced ICR mouse T2DM model assessed as increase in plasma insulin level at 0.5 mg/kg, ip after 60 mins by ELISA (reference value: 120.8 +/- 4.3 pmol/L); type: functional; conditions: route intraperitoneal
Mus musculus [21] = assay: Antidiabetic activity in diet-induced ICR mouse T2DM model assessed as increase in plasma insulin level at 1 mg/kg, ip after 60 mins by ELISA (reference value: 111.6 +/- 2.7 pmol/L); type: functional; conditions: route intraperitoneal
Mus musculus [22] = assay: Antidiabetic activity in diet-induced ICR mouse T2DM model assessed as increase in plasma insulin level at 3 mg/kg, ip after 60 mins by ELISA (reference value: 112.1 +/- 3.2 pmol/L); type: functional; conditions: route intraperitoneal
Mus musculus [23] = assay: Antidiabetic activity in diet-induced ICR mouse T2DM model assessed as increase in plasma insulin level at 5 mg/kg, ip after 60 mins by ELISA (reference value: 112.1 +/- 6.3 pmol/L); type: functional; conditions: route intraperitoneal
Mus musculus [24] = assay: Antidiabetic activity in normal ICR mouse assessed as reduction in plasma glucose level after 30 mins post glucose challenge by ip glucose tolerance test (reference value: 346 +/- 15 mg/dL); type: functional
Mus musculus [25] = assay: Antidiabetic activity in diet-induced ICR mouse T2DM model assessed as reduction in plasma glucose level after 30 mins post glucose challenge by ip glucose tolerance test (reference value: 406 +/- 9 mg/dL); type: functional
Mus musculus [26] = assay: Antidiabetic activity in normal ICR mouse assessed as reduction in plasma glucose level after 60 to 150 mins post glucose challenge by ip glucose tolerance test; type: functional, organism-based
Mus musculus [27] = assay: Antidiabetic activity in diet-induced ICR mouse T2DM model assessed as reduction in plasma glucose level after 60 to 150 mins post glucose challenge by ip glucose tolerance test; type: functional, organism-based
Mus musculus [28] = assay: Antidiabetic activity in STZ-induced ICR mouse T1DM model assessed as decrease in phosphoenolpyruvate carboxykinase level in liver at 5 mg/kg administered bid for 7 days by Western blotting analysis; type: functional, organism-based; set-up: dose 5 mg/kg
Procedure, shortened: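 Male ICR mice with STZ-induced T1DM (fasting glucose >350 mg/dL, used 4 weeks after STZ) were dosed ip at 5.0 mg/kg twice daily for 7 days. Liver homogenates (60 µg) were run on 8% SDS-PAGE and Western blotted with PEPCK antibody (1:1000), with ECL detection. PEPCK (70 kDa) and β-actin (43 kDa) were quantified by densitometry; n = 3.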

Mus musculus [29] = assay: Antidiabetic activity in diet-induced ICR mouse T2DM model assessed as reduction in plasma glucose level at 5 mg/kg, ip after 60 mins (reference value: 170 +/- 2.8 mg/dL); type: functional; conditions: route intraperitoneal; procedure, shortened: as §1
Mus musculus [30] = assay: Antidiabetic activity in normal ICR mouse assessed as reduction in plasma glucose level at 5 mg/kg, ip after 60 mins (reference value: 102 +/- 3.7 mg/dL); type: functional; conditions: route intraperitoneal; procedure, shortened: as §1
Mus musculus [31] = assay: Antidiabetic activity in normal ICR mouse assessed as increase in plasma insulin level at 5 mg/kg, ip after 60 mins by ELISA (reference value: 52.5 +/- 4.6 pmol/L); type: functional; conditions: route intraperitoneal
Mus musculus [32] = assay: Antidiabetic activity in diet-induced ICR mouse T2DM model assessed as increase in plasma insulin level at 5 mg/kg, ip after 60 mins by ELISA (reference value: 123.5 +/- 10.2 pmol/L); type: functional; conditions: route intraperitoneal
Mus musculus [33] = assay: Antidiabetic activity in normal ICR mouse assessed as reduction in plasma glucose level at 200 mg/kg, ip after 60 mins; type: functional, organism-based; set-up: dose 200 mg/kg; procedure, shortened: as §1
Mus musculus [34] = assay: Antidiabetic activity in STZ-induced ICR mouse T1DM model assessed as reduction in plasma glucose level at 200 mg/kg, ip after 60 mins; type: functional, organism-based; set-up: dose 200 mg/kg; procedure, shortened: as §1
Mus musculus [35] = assay: Antidiabetic activity in STZ-induced ICR mouse T1DM model assessed as increase in plasma insulin level at 200 mg/kg, ip after 60 mins by ELISA (reference value: 13.5 +/- 1.1 pmol/L); type: functional; conditions: route intraperitoneal

Compound: COC(=O)C1=C[C@H](O)C[C@H]2[C@]3(C)C[C@@H](c4ccoc4)OC(=O)[C@H]3C[C@H](O[C@@H]3O[C@H](CO)[C@@H](O)[C@H](O)[C@H]3O)[C@@]12C
- Activity [1]: inactive
- Activity (MIN6): inactive
- Activity (Mus musculus [2]): inactive
- Activity (Mus musculus [3]): inactive

Compound: COc1ccc(Cl)cc1C(=O)NCCc1ccc(S(=O)(=O)NC(=O)NC2CCCCC2)cc1 [GLYBURIDE]
- Activity (Mus musculus [29]): 108 mg/dL
- Activity (Mus musculus [30]): 84 mg/dL
- Activity (Mus musculus [31]): 145.8 pmol/L
- Activity (Mus musculus [32]): 208.8 pmol/L

Compound: CN(C)C(=N)NC(=N)N [METFORMIN]
- Activity (Mus musculus [33]): Active
- Activity (Mus musculus [34]): Active
- Activity (Mus musculus [35]): 15.1 pmol/L

Now from value to compound, other results behind:

- Activity [1]: inactive
Compound: C[C@@]12C[C@@H](c3ccoc3)OC(=O)[C@@H]1C[C@@H]1OC(=O)[C@@]3(O)[C@@H](O[C@@H]4O[C@H](CO)[C@@H](O)[C@H](O)[C@H]4O)CC[C@@H]2[C@@]13C [BORAPETOSIDE A]
- Activity (MIN6): inactive
- Activity (Mus musculus [2]): Active
- Activity (Mus musculus [3]): Active
- fold change (FC) (Mus musculus [4]): 2
- fold change (FC) (Mus musculus [5]): 2

- Activity [1]: inactive
Compound: COC(=O)C1=CCC[C@H]2[C@]3(C)C[C@@H](c4ccoc4)OC(=O)[C@@H]3C[C@@H](O[C@@H]3O[C@H](CO)[C@@H](O)[C@H](O)[C@H]3O)[C@@]12C [BORAPETOSIDE C]
- Activity (MIN6): inactive
- Activity (Mus musculus [2]): Active
- Activity (Mus musculus [3]): Active
- Activity (Mus musculus [6]): Dose-dependent effect
- Activity (Mus musculus [7]): Dose-dependent effect
- Activity (Mus musculus [8]): Dose-dependent effect
- Activity (Mus musculus [9]): 71.5 pmol/L
- Activity (Mus musculus [10]): 70.7 pmol/L
- Activity (Mus musculus [11]): 63 pmol/L
- Activity (Mus musculus [12]): 142.6 pmol/L
- Activity (Mus musculus [13]): 149.6 pmol/L
- Activity (Mus musculus [14]): 16.3 pmol/L
- Activity (Mus musculus [15]): 15.7 pmol/L
- Activity (Mus musculus [16]): 15.9 pmol/L
- Activity (Mus musculus [17]): 14.8 pmol/L
- Activity (Mus musculus [18]): 14.3 pmol/L
- Activity (Mus musculus [19]): 111.3 pmol/L
- Activity (Mus musculus [20]): 170.8 pmol/L
- Activity (Mus musculus [21]): 173 pmol/L
- Activity (Mus musculus [22]): 253.9 pmol/L
- Activity (Mus musculus [23]): 257.6 pmol/L
- Activity (Mus musculus [24]): 293 mg/dL
- Activity (Mus musculus [25]): 343 mg/dL
- Activity (Mus musculus [26]): Active
- Activity (Mus musculus [27]): Active
- Activity (Mus musculus [28]): Active
